From PubChem
Hits are enriched below; roughly 3.1% of the tested compounds scored in any of these assays.
SENP8 block-1: blocks the human protease SENP8 | Q96LD8 | purified SENP8, Z-RLRGG-aminoluciferin cleavage, luminescence | inhibition, % at 10 µM | 330,000 compounds, 1.2% hits; in the data active means inhibition above about 50%
Target sequence (Q96LD8 whole entry, looked up): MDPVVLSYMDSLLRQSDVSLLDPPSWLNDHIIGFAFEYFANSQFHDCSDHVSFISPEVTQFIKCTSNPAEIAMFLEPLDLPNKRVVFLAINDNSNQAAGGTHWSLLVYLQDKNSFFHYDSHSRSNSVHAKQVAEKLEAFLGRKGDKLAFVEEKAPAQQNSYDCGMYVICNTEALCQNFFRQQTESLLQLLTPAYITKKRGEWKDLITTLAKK
UBC13 inh: inhibitors of human UBC13 polyubiquitin chain formation; 330,000 compounds, 0.47% hits; inhibition, % at 20 µM; AID 485273; TR-FRET; in the data active means inhibition above about 45%, passing the limit was not always enough
Target sequence (P61088 whole entry, looked up): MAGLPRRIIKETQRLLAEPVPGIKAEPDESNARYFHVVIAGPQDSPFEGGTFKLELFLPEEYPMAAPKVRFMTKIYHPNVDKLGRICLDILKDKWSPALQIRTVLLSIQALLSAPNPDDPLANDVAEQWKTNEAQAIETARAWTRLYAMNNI
SENP8 block-2: blocks human SENP8 cleavage of Nedd8 substrate. Q96LD8. recombinant SENP8, Nedd8 substrate fluorescence. inhibition, % at 20 µM. 360,000 compounds, 0.64% hits; in the data active means inhibition mostly above about 40%, no sharp cut-off; inactive means mostly below about 27%
SENP6 block: inhibitors of human SENP6 protease | 330,000 compounds, 1.8% hits | AID 2599 | Recombinant SENP6 catalytic domain, aminoluciferin luminescence | Q9GZR1 | inhibition, % at 10 µM;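 active means inhibition above about 50% at the single tested dose, limit read from the data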;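 further: plate controls were DMSO wells with enzyme for no effect and DMSO wells lacking enzyme for full effect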
SENP7 inh: blocks the human protease SENP7 | 330,000 compounds, 1.5% hits | inhibition, % at 5 µM | recombinant SENP7, Z-RLRGG-aminoluciferin luminescence, 40 min | Q9BQF6;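 active means inhibition above about 50% at the single test dose, limit read from the data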;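 further: plate controls were DMSO with enzyme for no effect and no enzyme buffer wells for full effect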
Apaf1 inhib: human Apaf-1 inhibition. O14727. reconstituted apoptosome caspase-3 activity, DEVD-Rh110 fluorescence. inhibition, % at 20 µM. 330,000 compounds, 0.71% hits; active means inhibition of at least 40% at 20 µM;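 further: plate controls were DMSO wells for no effect and DEVD-CHO caspase inhibitor wells for full effect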
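Medium: Hepes buffer, pH 7.5 / System: biochemical Apaf-1 apoptosome reconstitution / Measured by: Rh110 fluorescence, excitation 480 nm, emission 540 nm / Times: compound with Apaf-1, dATP, procaspase-3 30 min, then 50 min reaction, room temperature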
SENP8 conf: confirmation of human SENP8 protease inhibitors. shares compounds with SENP7 inh. Recombinant SENP8, Z-RLRGG-aminoluciferin luminescence, 60 min. inhibition, % at 12.5 µM. 6,200 compounds, 40% hits. AID 488912;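 active means mean inhibition across replicates above about 50%, limit read from the data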
SENP6 confirm: human SENP6 inhibition, confirmed. recombinant SENP6, Z-RLRGG-aminoluciferin luminescence. shares compounds with SENP7 inh. 6,200 compounds, 58% hits. inhibition, % at 12.5 µM
SENP7 confirm: confirmation of human SENP7 protease inhibitors. recombinant SENP7, Z-RLRGG-aminoluciferin luminescence, 40 min. inhibition, % at 12.5 µM. 6,200 compounds, 69% hits. shares compounds with SENP7 inh
Casp3 select: caspase-3 inhibition (SENP selectivity assay). shares compounds with SENP7 inh. purified caspase-3, Z-DEVD-aminoluciferin luminescence, 60 min. inhibition, % at 12.5 µM. 6,200 compounds, 60% hits. AID 488918;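 active means mean inhibition above about 50%, limit read from the data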;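 further: plate controls were enzyme with DMSO for no effect and wells without caspase-3 for full effect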
Target sequence (P42574 28-227 limits assumed): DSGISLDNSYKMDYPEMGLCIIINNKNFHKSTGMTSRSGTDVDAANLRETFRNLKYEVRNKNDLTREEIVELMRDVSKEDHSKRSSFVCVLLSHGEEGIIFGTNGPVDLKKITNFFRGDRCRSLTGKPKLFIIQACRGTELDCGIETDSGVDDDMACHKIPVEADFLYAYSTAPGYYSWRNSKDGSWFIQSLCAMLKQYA
SENP luc ctr: counter-screen for SENP inhibitors: luminescence interference. shares compounds with SENP7 inh. Pre-incubated SENP8/Z-RLRGG-aminoluciferin, luciferase luminescence interference. inhibition, % at 12.5 µM. 6,200 compounds, 39% hits. AID 488919;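 active means mean inhibition above about 50% when retested at one dose, limit read from the data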;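 further: plate controls were DMSO wells with completed reaction for no effect and substrate without enzyme for full effect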
Numbers without * were called inactive; i = inactive; · = not tested or not shown.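 How the source made its calls, unless noted: active means mean inhibition above about 50% in the one-dose retest (limit read from the data); inactive means the rest.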

SMILES | SENP8 block-1 | UBC13 inh | SENP8 block-2 | SENP6 block | SENP7 inh | Apaf1 inhib | SENP8 conf | SENP6 confirm | SENP7 confirm | Casp3 select | SENP luc ctr
COc1ccccc1C#Cc1cnc2c(c1)C(=O)N([C@H](C)CO)C[C@@H](C)[C@@H](CN(C)C(=O)c1ccc3c(c1)OCO3)O2 | · | · | -76 | · | · | · | · | · | · | · | ·
CCCCC1=CC2=C(c3ccco3)C(=O)C(C)(OC(=O)c3ccc(OC)cc3)C(=O)C2=CN1C1CCCC1 (stereo not drawn) | 0 | 17 | · | 14 | -7 | 23 | · | · | · | · | ·
COc1ccccc1NC(=O)c1cc2ccc(O)cc2o/c1=N\O | 94* | 1 | i | 95* | 95* | -2 | 8 | 99* | 103* | 92* | 52*
Cc1ccc(/C=C/c2nnc(-c3ccccc3)o2)cc1 | 76* | -1 | -251 | 86* | 6 | -1 | 15 | 63* | 89* | 80* | 23
CCCN1C=CC(=C2C(=O)c3ccccc3C2=O)C=C1 | 90* | -31 | 21 | 95* | 93* | 3 | 93* | 98* | 102* | 98* | 60*
Cc1nc(C(F)(F)F)ccc1C(=O)N1CCCCCC1(C)C(=O)NCC(C)C (stereo not drawn) | · | · | 11 | · | · | · | · | · | · | · | ·
Fc1ccc2nc(Nc3ccccc3)sc2c1 | 64* | -5 | 7 | 47 | 72* | 9 | 81* | 81* | 95* | 58* | 82*
COc1ccc(N=Nc2cc(C)ccc2O)cc1 | 96* | -20 | -11 | 9 | 99* | -3 | 84* | 97* | 102* | 92* | 92*
CCOC(=O)c1c(C)[nH]c(N=Nc2cccc(OC)c2)c1C | 21 | -46 | 20 | 5 | 58* | 30 | 58* | 62* | 88* | 27 | 34
CN(c1ccc(C(=O)Nc2ccc3c(c2)OCCO3)cc1)S(C)(=O)=O | 36 | -7 | 10 | 57* | -13 | -5 | 59* | 57* | 85* | 82* | 65*
CSCCC(NC(=O)c1ccccc1)C(=O)OCC(=O)Nc1ccc(C)c(Cl)c1 (stereo not drawn) | 2 | 7 | 3 | -6 | 6 | 27 | · | · | · | · | ·
O=C(Nc1cccc2nsnc12)c1ccc2c(c1)OCO2 | 52* | -4 | -407 | 69* | 60* | 4 | 30 | 66* | 77* | 67* | 11
O=C(CCCN1C(=O)/C(=C/c2ccc3c(c2)OCO3)SC1=S)Nc1cccc(C(=O)O)c1 | 76* | -4 | 10 | 82* | 48 | 2 | 60* | 82* | 90* | 63* | 46
CCOC(=O)C1CCCN(S(=O)(=O)c2ccc3c4c2CC(=O)N4CC(C)S3)C1 (stereo not drawn) | 1 | -4 | 11 | -3 | 4 | 38 | · | · | · | · | ·
CC1=C(C(=O)N(C)C)CC(CC(=O)NC2CCCCC2)C(=O)N1CCCN1CCCC1=O (stereo not drawn) | · | · | 7 | · | · | · | · | · | · | · | ·
COC(=O)c1ccc(NC(=O)Nc2ccc(F)c(Cl)c2)cc1 | -1 | -2 | 4 | -50 | 58* | 3 | 14 | 18 | 84* | 22 | 26
COc1ccc(C(C)(O)c2nc(-c3ccncc3)cs2)cc1 (stereo not drawn) | · | · | 19 | · | · | · | · | · | · | · | ·
CC(C)NC(=O)C1(C)CN(S(C)(=O)=O)CC(=O)N1C1CC1 (stereo not drawn) | · | · | 18 | · | · | · | · | · | · | · | ·
O=C(Nc1ccccc1)Nc1cccc2cccnc12 | 60* | 13 | 8 | 42 | 74* | 14 | 80* | 80* | 94* | 59* | 77*
COc1ccc(S(=O)(=O)N2C[C@@H](O)COC[C@@H]3O[C@H](CC(=O)NCCCN4CCOCC4)CC[C@H]32)cc1 | · | · | 12 | · | · | · | · | · | · | · | ·
COc1ccc(NC(=O)c2cc(-c3cc(Cl)ccc3C)n[nH]2)cn1 | · | · | 17 | · | · | · | · | · | · | · | ·
N/C(=N\OCc1ccccc1)c1nonc1N | 55* | -1 | 22 | 61* | 69* | 4 | 62* | 61* | 89* | 83* | 72*
COc1cc(/C=C(\C#N)c2nc3ccccc3[nH]2)ccc1OC(=O)c1ccco1 | 83* | -24 | -428 | 75* | 73* | 14 | 66* | 67* | 99* | 86* | 27
COc1ccc(-c2nc3ccccc3s2)cc1 | · | · | -218 | · | · | · | · | · | · | · | ·
CCCSc1nn2c(=O)c3ccccc3nc2s1 | 37 | -4 | 7 | 64* | 45 | 16 | 67* | 65* | 89* | 83* | 65*
SMILES | SENP8 block-1 | UBC13 inh | SENP8 block-2 | SENP6 block | SENP7 inh | Apaf1 inhib | SENP8 conf | SENP6 confirm | SENP7 confirm | Casp3 select | SENP luc ctr
Cc1ccc(N=Nc2c(=O)[nH]n3c(C)cc(C)nc23)cc1 | -10 | -195 | 49* | -15 | -10 | 14 | · | · | · | · | ·
COc1ccc(C(=O)CSC(=S)N2CCCCC2)cc1 | · | · | 5 | · | · | · | · | · | · | · | ·
CCOc1ccc(C(=O)Nc2cccc(C)n2)cc1 | 80* | 0 | 19 | 87* | 91* | -2 | -9 | 83* | 98* | 94* | 87*
Nc1c(-c2ccccc2)cnc2c(-c3ccccc3)cnn12 | 5 | 8 | i | 43 | 74* | 7 | 8 | 19 | 50* | 55* | 2
CCOc1cc(/C=C2/SC(=S)NC2=O)ccc1OC(=O)c1ccco1 | 3 | -19 | 20 | 3 | 4 | 18 | · | · | · | · | ·
COc1ccc(S(=O)(=O)c2ccc(O)cc2)cc1 | -1 | 6 | 8 | -19 | -2 | 0 | · | · | · | · | ·
COc1cc(NC(C)=O)c2ncccc2c1NC(C)=O | 2 | 5 | -26 | 6 | -1 | -2 | · | · | · | · | ·
Cc1ccc(/C=N/Nc2ccc(C(=O)O)cc2)o1 | 78* | -9 | -4 | 92* | 71* | 1 | 65* | 58* | 91* | 85* | 82*
Cc1ccc(N=Nc2ccc3ccccc3c2O)cc1 | 90* | -90 | 16 | 46 | 100* | 3 | 6 | 7 | 1 | 2 | 7
O=C(c1ccc2c3n(nc2c1)-c1ccccc1CO3)N1CCOCC1 | 87* | -8 | -107 | 93* | 95* | -8 | 93* | 93* | 101* | 98* | 92*
Clc1ccc(-c2nsc(N3CCOCC3)n2)c(Cl)c1 | 65* | -2 | 11 | 77* | 68* | 8 | 66* | 64* | 89* | 72* | 49
O=C(Nc1ccc(Cl)cc1)c1ccc2c(=O)n3c(nc2c1)CCCCC3 | -11 | 9 | 14 | -11 | 4 | 20 | · | · | · | · | ·
O=c1cc(CN2CCN(c3ccccc3)CC2)nc2scc(-c3ccccc3)n12 | 4 | -4 | -84 | -5 | 1 | 13 | · | · | · | · | ·
